Test results taken from ChEMBL document CHEMBL4732211, “Multifunctional agents based on benzoxazolone as promising therapeutic drugs for diabetic nephropathy” (Eur J Med Chem, 2021).
Active and inactive are the calls of the source. No cut-off for these calls is given here.

Columns and labels:
[1] = target: Aldo-keto reductase family 1 member B1 (Rattus norvegicus, UniProt P07943); experiment: Inhibition of Wistar rat lens ALR2 assessed as reduction in NADPH oxidation using D,L-glyceraldehyde and NADPH as substrate preincubated for 10 mins followed by substrate addition and measured for 4 mins by spectrophotometric analysis; type: tissue-based
[2] = target: Aldo-keto reductase family 1 member A1 (Rattus norvegicus, UniProt P51635); experiment: Inhibition of Wistar rat kidney ALR1 assessed as reduction in NADPH oxidation using sodium D-glucuronate and NADPH as substrate preincubated for 10 mins followed by substrate addition and measured for 4 mins by spectrophotometric analysis; type: tissue-based
[3] = organism: Rattus norvegicus; experiment: Selectivity index, ratio of IC50 for Wistar rat kidney ALR1 to IC50 for Wistar rat lens ALR2
Outline: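 Aldose reductases (ALR2, ALR1) prepared from Wistar rats (200-250 g). NADPH loss followed at 340 nm for 4 min after substrate start, following 10 min preincubation. ALR2: pH 6.2 phosphate, 30 °C, NADPH 0.10 mM, D,L-glyceraldehyde 10 mM. ALR1: pH 7.2, 37 °C, NADPH 0.12 mM, D-glucuronate 20 mM. 0.5% DMSO; non-enzymatic rate subtracted. IC50 from log dose-response with ≥3 concentrations (20-80% inhibition), triplicate.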

[4] = Antioxidant activity assessed as DPPH radical scavenging activity at 10 uM after 30 mins by spectrophotometric analysis; type: functional
Outline: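 DPPH in methanol (1 mL, 0.025 mg/mL) plus methanol 1.9 mL and compound in methanol, final 100, 50 and 10 µM; absorbance at 517 nm. Scavenging % = 1 − (A_sample − A_blank)/A_control, where the blank is compound without DPPH. Trolox reference.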

[5] = test system: Mus musculus; experiment: Inhibition of polyol pathway in STZ-induced Kunming mouse model of diabetes assessed as decrease in sorbitol level in kidney cortex at 80 mg/kg, po administered daily via gavage for 8 weeks and measured at 6 hrs post-final drug dose by fluorospectrophotometric analysis; type: functional
[6] = test system: Mus musculus; experiment: Antioxidant activity in STZ-induced diabetic Kunming mouse assessed as reduction in liver MDA level at 80 mg/kg, po administered daily via gavage for 8 weeks and measured at 6 hrs post-final drug dose relative to STZ-treated group; type: functional; conditions: 1344 h
[7] = test system: Mus musculus; experiment: Reno-protective activity in STZ-induced Kunming mouse model of diabetes assessed as reduction in albumin to creatinine ratio at 80 mg/kg, po administered daily via gavage for 8 weeks; type: functional
[8] = test system: Mus musculus; experiment: Antidiabetic activity in STZ-induced Kunming mouse model of diabetes assessed as reduction in blood glucose level at 80 mg/kg, po administered QD via gavage for 4 weeks and measured at week 2 to 4; type: functional, organism-based; conditions: time 2-4 weeks
[9] = test system: Mus musculus; experiment: Reno-protective activity in STZ-induced Kunming mouse model of diabetes assessed as reduction in urinary total protein excretion at 80 mg/kg, po administered daily via gavage for 8 weeks and measured at week 4 relative to control; type: functional
[10] = test system: Mus musculus; experiment: Reno-protective activity in STZ-induced Kunming mouse model of diabetes assessed as reduction in urinary total protein excretion at 80 mg/kg, po administered daily via gavage for 8 weeks and measured at week 6 relative to control; type: functional
[11] = test system: Mus musculus; experiment: Reno-protective activity in STZ-induced Kunming mouse model of diabetes assessed as reduction in urinary total protein excretion at 80 mg/kg, po administered daily via gavage for 8 weeks and measured at week 8 relative to control; type: functional

Aldo-keto reductase family 1 member A1, sequence (P51635 whole entry, looked up): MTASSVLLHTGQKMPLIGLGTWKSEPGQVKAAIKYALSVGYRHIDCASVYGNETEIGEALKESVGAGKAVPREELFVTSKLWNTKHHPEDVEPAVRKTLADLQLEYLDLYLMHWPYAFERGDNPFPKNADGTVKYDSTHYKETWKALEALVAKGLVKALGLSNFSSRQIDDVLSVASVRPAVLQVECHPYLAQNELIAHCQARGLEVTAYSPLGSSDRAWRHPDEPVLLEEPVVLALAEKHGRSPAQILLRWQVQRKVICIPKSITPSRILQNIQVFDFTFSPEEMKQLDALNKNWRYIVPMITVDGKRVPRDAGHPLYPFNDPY

| Structure (SMILES) | IC50 [1] | IC50 [2] | Ratio IC50 [3] | also measured |
| --- | --- | --- | --- | --- |
| O=C(O)Cn1c(=O)oc2c(/C=C/c3ccccc3)cccc21 | 0.0547 µM | 1700 µM | 31000 | – |
| CC(C)(C)c1ccc(-c2cccc3c2oc(=O)n3CC(=O)O)cc1 | 0.0212 µM | 174 µM | 8200 | – |
| O=C(O)Cn1c(=O)oc2c(/C=C/c3ccc(O)cc3)cccc21 | 0.0348 µM | 67.6 µM | 1940 | Activity [4]: 22.7% |
| O=C(O)Cn1c(=O)oc2c(-c3ccc(-c4ccccc4)cc3)cccc21 | 0.0754 µM | 6.2 µM | 82 | – |
| O=C(O)Cn1c(=O)oc2cc(/C=C/c3ccc(O)cc3)ccc21 | 0.0465 µM | 575 µM | 12400 | – |
| O=C(O)Cn1c(=O)oc2cc(/C=C/c3ccccc3)ccc21 | 0.0657 µM | 2.57 µM | 39 | – |
| O=C(O)Cn1c(=O)oc2ccc(/C=C/c3ccccc3)cc21 | 0.226 µM | 17.4 µM | 77 | – |
| O=C(O)Cn1c(=O)oc2c(-c3ccccc3)cccc21 | 0.149 µM | 447 µM | 3000 | – |
| CC(/C=C1\SC(=S)N(CC(=O)O)C1=O)=C\c1ccccc1 | – | – | – | inhibition [5]: Active; inhibition in vivo at 80 mg/kg [6]: 65%; Activity [7]: inactive; Activity [8]: inactive; Activity ([9]; time 4.0 weeks): inactive; Activity ([10]; time 6.0 weeks): inactive; Activity [11]: inactive |
| O=C(O)Cn1c(=O)oc2c(-c3ccc(C(F)(F)F)cc3)cccc21 | 0.0097 µM | 14.4 µM | 1480 | – |
| O=C(O)Cn1c(=O)oc2c(-c3ccc(-c4ccc5ccccc5c4)cc3)cccc21 | 0.023 µM | 8.9 µM | 387 | – |
| O=C(O)Cn1c(=O)oc2c(/C=C/c3ccc(C(F)(F)F)cc3)cccc21 | 0.143 µM | 2880 µM | 20100 | – |
| O=C(O)Cn1c(=O)oc2c(-c3ccc(-c4cccc5ccccc45)cc3)cccc21 | 0.0224 µM | 45.7 µM | 2040 | – |
| CN(C)C(=N)NC(=N)N [METFORMIN] | – | – | – | inhibition [5]: inactive; inhibition in vivo at 80 mg/kg [6]: 43%; inhibition [7]: Active; inhibition in vivo at 80 mg/kg ([9]; 672 h, time 4 weeks): 6%; inhibition in vivo at 80 mg/kg ([10]; 1008 h, time 6 weeks): 41%; inhibition in vivo at 80 mg/kg ([11]; 1344 h): 18% |
| O=C(O)Cn1c(=O)oc2cccc(/C=C/c3ccccc3)c21 | 55 µM | 363 µM | 6.6 | – |

The next lines start with results.

| IC50 [1] | IC50 [2] | Ratio IC50 [3] | Structure (SMILES) | also measured |
| --- | --- | --- | --- | --- |
| 0.0338 µM | 29.5 µM | 873 | COc1ccc(/C=C/c2cccc3c2oc(=O)n3CC(=O)O)cc1OC | – |
| 0.0106 µM | 6.3 µM | 594 | COc1ccc(/C=C/c2cccc3c2oc(=O)n3CC(=O)O)cc1 | – |
| 0.0238 µM | 1.05 µM | 44 | COc1ccc(-c2cccc3c2oc(=O)n3CC(=O)O)cc1 | – |
| 0.125 µM | 174 µM | 1390 | COc1ccc(CCc2cccc3c2oc(=O)n3CC(=O)O)cc1 | – |
| 0.0635 µM | 32.4 µM | 510 | COc1ccc(-c2cccc3c2oc(=O)n3CC(=O)O)cc1OC | – |
| 0.0454 µM | 0.79 µM | 17 | O=C(O)Cn1c(=O)oc2c(/C=C/c3ccc(O)c(O)c3)cccc21 | Activity [4]: 22.7% |
| 0.0245 µM | 30.9 µM | 1260 | O=C(O)Cn1c(=O)oc2c(-c3ccc(CO)cc3)cccc21 | – |
| 0.0855 µM | 72.4 µM | 847 | COc1ccc(-c2cccc3c2oc(=O)n3CC(=O)O)c(OC)c1 | – |
| 0.387 µM | 6.6 µM | 17 | O=C(O)Cn1c(=O)oc2c(-c3ccc(O)c(O)c3)cccc21 | Activity [4]: 61.7% |
| 0.0901 µM | 15.5 µM | 172 | COc1cc(CCc2cccc3c2oc(=O)n3CC(=O)O)ccc1O | Activity [4]: 22.7% |
